The text below walks through data of ChEMBL document CHEMBL3244219, “Synthesis of [1-sarcosine, 8-O-methylserine]angiotensin II and 1-substituted analogues of [8-threonine]angiotensin II as antagonists of angiotensin II” (J Med Chem, 1977).

Where a SMILES comes first, the peptide text is derived from it. [ ]: non-standard residue; d: D form. The star is where a group is joined. Guanidinoacetyl = N=C(N)NCC(=O)*; NMeI = CC[C@H](C)[C@H](NC)C(=O)O; Me2Gly = CN(C)CC(=O)*; Sar = CNCC(=O)O

Experiment [1] concerns Rattus norvegicus. The experiment can be described thus: Pressor activity in ganglion-blocked vagotomized rat administered as bolus injection relative to [Asp1,Ile8]angiotension 2. Type of experiment: functional. Summed up: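 Vagotomized, ganglion-blocked rats received a bolus injection of the analogue. Pressor activity is expressed as percent relative to [Asp¹,Ile⁸]angiotensin II, set at 100.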

A short description of experiment [2]: Antagonist activity at angiotensin 2 receptor in rabbit aortic strip assessed as inhibition of contractile activity. As to conditions: Oryctolagus cuniculus; read-out: pA2 (converted). Summed up:
(§1)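 Rabbit aortic strips; the antagonist opposes angiotensin II-induced contraction. pA₂ is the negative log molar antagonist concentration that reduces the effect of a doubled agonist concentration to that of a single one. It is derived as pA₂ = (log K₂)/n, where n is the slope of log(dose ratio − 1) vs. −log antagonist concentration and K₂ is the y-intercept.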

The species entered for the next experiment is Oryctolagus cuniculus. Briefly: Binding affinity to angiotensin 2 receptor in rabbit aortic strip. Put shortly:
as §1

Experiment [3] has as its system Rattus norvegicus. Briefly: Pressor activity in ganglion-blocked vagotomized rat assessed as angiotensin 2 ED20 at 250 ng/kg/min, iv administered as infusion measured during infusion.
Experiment [4] deals with Rattus norvegicus. Briefly: Pressor activity in ganglion-blocked vagotomized rat assessed as rise in blood pressure at 250 ng/kg/min, iv administered as infusion measured after 3 mins relative to control.
Experiment [5] deals with Rattus norvegicus. Briefly: Pressor activity in ganglion-blocked vagotomized rat assessed as rise in blood pressure at 250 ng/kg/min, iv administered as infusion measured after 10 mins relative to control.
In experiment [6] the test system is Rattus norvegicus. Briefly: Pressor activity in ganglion-blocked vagotomized rat assessed as rise in blood pressure at 250 ng/kg/min, iv administered as infusion measured after 30 mins relative to control.
Experiment [7] concerns Rattus norvegicus. Briefly: Pressor activity in ganglion-blocked vagotomized rat assessed as rise in angiotensin 2 ED20 at 250 ng/kg/min, iv administered as infusion measured during infusion relative to untreated control.
Experiment [8] deals with Rattus norvegicus. The experiment can be described thus: Pressor activity in ganglion-blocked vagotomized rat assessed as rise in blood pressure at 250 ng/kg/min, iv administered as infusion measured after 3 mins relative to control. Type of experiment: functional. Put shortly:
(§2)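 Vagotomized, ganglion-blocked rats were infused with the analogue. Rise in blood pressure (mmHg) was read at 3, 10 and 30 min of infusion. Values are mean ± error over several rats per analogue.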

The test system of experiment [9] is Rattus norvegicus. Briefly: Pressor activity in ganglion-blocked vagotomized rat assessed as rise in blood pressure at 250 ng/kg/min, iv administered as infusion measured after 10 mins relative to control. It counts as functional. Put shortly: as §2
Experiment [10] deals with Rattus norvegicus. The experiment can be described thus: Pressor activity in ganglion-blocked vagotomized rat assessed as rise in blood pressure at 250 ng/kg/min, iv administered as infusion measured after 30 mins relative to control. Type of experiment: functional. Put shortly:
as §2

As for `CC[C@H](C)[C@H](NC(=O)[C@H](Cc1ccc(O)cc1)NC(=O)[C@@H](NC(=O)[C@H](CCCNC(=N)N)NC(=O)CNC(=N)N)C(C)C)C(=O)N[C@@H](Cc1cnc[nH]1)C(=O)N1CCC[C@H]1C(=O)N[C@H](C(=O)O)[C@@H](C)O` (Guanidinoacetyl-RVYIHPT-OH), the Ratio amounted to 0.15 in the experiment with Rattus norvegicus [1] and 1.02 in the experiment on Rattus norvegicus [7]. Besides, the Kb in [2] is 58.9 nM. Further, the log K in the experiment listed under Oryctolagus cuniculus is 2.12. Besides, the ED20 in the experiment on Rattus norvegicus [3] was 1.14 ng. Moreover, the Activity came to 0.5 mmHg with Rattus norvegicus [4], 0.75 mmHg in the experiment with Rattus norvegicus [5] and 3.5 mmHg in the experiment with Rattus norvegicus [6].

For H-RVYIHPT-OH, the Ratio was determined as 0.24 in the experiment with Rattus norvegicus [1] and 1.47 in the experiment with Rattus norvegicus [7]. In experiment [2], the Kb is 29.5 nM. In addition, the log K in the experiment filed under Oryctolagus cuniculus was found to be 2.83. Besides, the ED20 in the experiment on Rattus norvegicus [3] is on record as 3.01 ng. In addition, the Activity came out at 0.5 mmHg with Rattus norvegicus [4], 1.5 mmHg in the experiment with Rattus norvegicus [5] and 4.5 mmHg in the experiment with Rattus norvegicus [6].

In the case of `CC[C@H](C)[C@H](NC(=O)[C@H](Cc1ccc(O)cc1)NC(=O)[C@@H](NC(=O)[C@H](CCCNC(=N)N)NC(=O)CN(C)C)C(C)C)C(=O)N[C@@H](Cc1cnc[nH]1)C(=O)N1CCC[C@H]1C(=O)N[C@H](C(=O)O)[C@@H](C)O` (Me2Gly-RVYIHPT-OH), the Activity with Rattus norvegicus [8] is 7.5 mmHg; in the experiment with Rattus norvegicus [9] it was 12.57 mmHg; in the experiment with Rattus norvegicus [10], 11.71 mmHg. Moreover, the results for the Ratio with Rattus norvegicus [1] and with Rattus norvegicus [7] were 0.38 and 4.49, respectively. For the same molecule, the Kb in experiment [2] is 29.5 nM. Further, in the experiment listed under Oryctolagus cuniculus, the log K worked out at 2.83. Also, the ED20 in the experiment with Rattus norvegicus [3] was found to be 7.7 ng.

In the case of `CC[C@H](C)[C@H](NC(=O)[C@H](Cc1ccc(O)cc1)NC(=O)[C@@H](NC(=O)[C@H](CCCN=C(N)N)NC(=O)CNC)C(C)C)C(=O)N[C@@H](Cc1c[nH]cn1)C(=O)N1CCC[C@H]1C(=O)N[C@H](C(=O)O)[C@@H](C)O` (H-[Sar]RVYIHPT-OH), the figures for the Activity in the experiment with Rattus norvegicus [8], in the experiment on Rattus norvegicus [9] and in the experiment on Rattus norvegicus [10] were 9.46 mmHg, 9.66 mmHg and 9.2 mmHg, respectively. The Ratio in the experiment with Rattus norvegicus [1] was determined as 0.6; with Rattus norvegicus [7], 26.9. Besides, the Kb in [2] was 1.62 nM. Further, the log K in the experiment filed under Oryctolagus cuniculus is 8.1. In the experiment with Rattus norvegicus [3], the ED20 was 44.55 ng.

Regarding `CC[C@H](C)[C@H](NC(=O)[C@H](Cc1ccc(O)cc1)NC(=O)[C@@H](NC(=O)[C@H](CCCNC(=N)N)NC(=O)CNC)C(C)C)C(=O)N[C@@H](Cc1cnc[nH]1)C(=O)N1CCC[C@H]1C(=O)N[C@@H](COC)C(=O)O`, the Activity is 15.66 mmHg in the experiment on Rattus norvegicus [8], 16.16 mmHg in the experiment with Rattus norvegicus [9] and 11.16 mmHg in the experiment with Rattus norvegicus [10]. The Ratio with Rattus norvegicus [1] stood at 0.49; with Rattus norvegicus [7] it was 24.04. Also, in experiment [2], the Kb is 0.219 nM. This molecule returned a log K in the experiment listed under Oryctolagus cuniculus of 5.58. Besides, the ED20 in the experiment on Rattus norvegicus [3] worked out at 37 ng.

Turning to `CC[C@H](C)[C@H](NC)C(=O)N[C@@H](CCCNC(=N)N)C(=O)N[C@H](C(=O)N[C@@H](Cc1ccc(O)cc1)C(=O)N[C@H](C(=O)N[C@@H](Cc1cnc[nH]1)C(=O)N1CCC[C@H]1C(=O)N[C@H](C(=O)O)[C@@H](C)O)[C@@H](C)CC)C(C)C` (H-[NMeI]RVYIHPT-OH), the Ratio in the experiment on Rattus norvegicus [1] is 0.12; in the experiment with Rattus norvegicus [7], 2.37. The Kb in [2] is 20.9 nM. The same molecule showed a log K in the experiment filed under Oryctolagus cuniculus of 2.48. Also, the ED20 with Rattus norvegicus [3] came to 3.59 ng. The Activity with Rattus norvegicus [4] is on record as 4.33 mmHg; in the experiment with Rattus norvegicus [5], 6.66 mmHg; in the experiment on Rattus norvegicus [6] it was 8.05 mmHg.

Turning to `CC[C@H](C)[C@H](NC(=O)[C@H](Cc1ccc(O)cc1)NC(=O)[C@@H](NC(=O)[C@H](CCCNC(=N)N)NC(=O)CNC)C(C)C)C(=O)N[C@@H](Cc1cnc[nH]1)C(=O)N1CCC[C@H]1C(=O)N[C@H](C(=O)O)[C@@H](C)OC`, the Activity was determined as 13.82 mmHg with Rattus norvegicus [8], 15.88 mmHg in the experiment on Rattus norvegicus [9] and 15.06 mmHg in the experiment on Rattus norvegicus [10]. Further, the Ratio in the experiment on Rattus norvegicus [1] turned out to be 0.48; in the experiment with Rattus norvegicus [7], 62.52. Further, in experiment [2], the Kb was 1.74 nM. This molecule yielded a log K in the experiment listed under Oryctolagus cuniculus of 8.39. Moreover, the ED20 in the experiment on Rattus norvegicus [3] is 95.26 ng.
